For one experiment, the system named is HIV-1NL4–3-eGFP. In words: EC50 assay in CEM-CD4+ T-cells, HIV-1 RT activity. It counts as cell-based. Conditions: Human immunodeficiency virus 1, T-cell, 240 h.
The next experiment has as its system HIV-1ADA. Description: EC50 assay in MDM, HIV-1 RT activity. It counts as cell-based. Conditions: Human immunodeficiency virus 1, 240 h. In a few lines:
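Human monocytes differentiated to macrophages with MCSF (1000 U/mL) for 7 days, then seeded at 0.15 × 10^6 cells/well and kept at 37 °C, 5% CO2. Cells were pretreated 2 h with test compound (0.1–1000 nM) and challenged with HIV-1ADA at MOI 0.1 for 4 h. After a PBS wash they were re-fed drug-containing medium at the same concentrations. Supernatant RT activity was read 10 days post-challenge.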

The subject of the next experiment is HIV-1. The note with it: no reference given; cited from earlier work.

The values below come from PMC6875695 (Journal of controlled release : official journal of the …, 2019).

Usually EC50 stands for the midpoint of the concentration-response curve. As for `Cc1cc(/C=C/C#N)cc(C)c1Nc1ccnc(Nc2ccc(C#N)cc2)n1` [RPV, rilpivirine], the EC50 in the experiment on HIV-1NL4–3-eGFP stood at 0.8 nM; in the experiment on HIV-1ADA, 1.9 nM. In addition, the “protein-adjusted 90% inhibitory concentration (PA-IC90)” value in the experiment with HIV-1 is 0.012 µg/mL.
